In assay [1] the test system is Mus musculus. Description: In vivo activity expressed as life span value of average treated / untreated CF-1 mice for 20/13 days (SEM value = 1.54). The class given is functional, organism-based. The method in brief: (§1)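 Female CF-1 mice (30–35 g, 5–8 weeks) received 10^6 TA-3 ascites cells ip. Three days later, daily ip injections of 0.1 mL DPPC-liposomal complex (1.5×10^-2 M in Ti complex, in 0.9% NaCl) began, each dose equal to 4.1 mg/kg, given for 1–5 consecutive days. Groups had 5–7 mice. Mean survival days are given as treated/untreated.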

Assay [2] concerns Mus musculus. As to the kind of experiment: In vivo activity expressed as life span value of average treated / untreated AJ mice for 11.3/6 days (SEM value = 1.88). The class given is functional, organism-based. The essentials:
(§2)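 Female AJ mice (20–25 g, 5–8 weeks) received 10^6 TA-3 ascites cells ip. From day 3 they got 0.1 mL ip of liposomal complex (1.5×10^-2 M in Ti complex, 0.9% NaCl), each dose equal to 6.2 mg/kg, daily for 1–5 consecutive days. Groups had 5–7 animals. Survival days are given as treated/untreated.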

Assay [3] relates to Vero. As to the kind of experiment: In vitro percentage of live Vero cells after treatment at 8 uM. The class given is functional, cell-based. To be noted: Chlorocebus sabaeus. The essentials: (§3)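 Ti complex encapsulated in DPPC liposomes and diluted in 0.9% NaCl. It was added to monolayer cells grown in L-15 with 5% fetal calf serum, penicillin G and gentamicin at 37 °C and 100% humidity, then incubated 72 h at 37 °C. Cells were trypsinized and stained with 0.4% trypan blue, and live cells were counted in a Neubauer chamber. Viability is treated/control viable cells ×100. Five runs.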

Assay [4] relates to Mus musculus. Description: In vivo activity expressed as life span value of average treated / untreated CF-1 mice for 25/13 days (SEM value = 1.92). The assay is classed as functional, organism-based. The essentials:
as §1

Assay [5] deals with Mus musculus. Description: In vivo activity expressed as life span value of average treated / untreated AJ mice for 17.6/6 days (SEM value = 2.93). The assay is classed as functional, organism-based. The method in brief:
as §2

Assay [6] deals with Vero. Description: In vitro percentage of live Vero cells after treatment at 80 uM. The class given is functional, cell-based. To be noted: Chlorocebus sabaeus. The essentials: as §3
In assay [7] the test system is HEp-2. As to the kind of experiment: In vitro percentage of live HEP-2 cells after treatment at 100 uM. The assay is classed as functional, cell-based. To be noted: Homo sapiens. The essentials:
as §3

In assay [8] the test system is Vero. Description: In vitro percentage of live Vero cells after treatment at 500 uM. To be noted: Chlorocebus sabaeus. The class given is functional, cell-based. The method in brief: as §3
In assay [9] the test system is HEp-2. As to the kind of experiment: In vitro percentage of live HEP-2 cells after treatment at 80 uM. The assay is classed as functional, cell-based. To be noted: Homo sapiens. The method in brief:
as §3

Assay [10] concerns Mus musculus. As to the kind of experiment: In vivo activity expressed as life span value of average treated / untreated CF-1 mice for 25.2/13 days (SEM value = 1.94). The assay is classed as functional, organism-based. The essentials: as §1
Assay [11] concerns HEp-2. As to the kind of experiment: In vitro percentage of live HEP-2 cells after treatment at 8 uM. The class given is functional, cell-based. To be noted: Homo sapiens. The method in brief:
as §3

The test system of assay [12] is Mus musculus. Description: In vivo activity expressed as life span value of average treated / untreated AJ mice for 15/6 days (SEM value = 2.54). The assay is classed as functional, organism-based. The method in brief: as §2
Assay [13] relates to HEp-2. Description: In vitro percentage of live HEP-2 cells after treatment at 500 uM. The class given is functional, cell-based. As to conditions: Homo sapiens. The essentials: as §3
The subject of assay [14] is Mus musculus. Description: In vivo activity expressed as life span value of average treated / untreated CF-1 mice for 26/13 days (SEM value = 2). The class given is functional, organism-based. The method in brief: as §1
Assay [15] relates to Vero. As to the kind of experiment: In vitro percentage of live Vero cells after treatment at 100 uM. As to conditions: Chlorocebus sabaeus. The assay is classed as functional, cell-based. The essentials: as §3
Assay [16] concerns Mus musculus. As to the kind of experiment: In vivo activity expressed as life span value of average treated / untreated AJ mice for 9.6/6 days (SEM value = 1.55). The assay is classed as functional, organism-based. As to conditions: in the assay text read “9.3/6 days” for “9.6/6 days”. The method in brief: as §2
Assay [17] deals with Mus musculus. As to the kind of experiment: In vivo activity expressed as life span value of average treated / untreated AJ mice for 11.6/6 days (SEM value = 1.93). The class given is functional, organism-based. The essentials: as §2

Take “cyclo-Tetrakis[bis(1-phenyl-3-methyl-4-benzoylpyrazol-5-onato)-mu-oxotitanium(IV)]”: the T/C came out at 154% with Mus musculus [1]; 188% in the assay on Mus musculus [2]; 192% with Mus musculus [4]; 293% in the assay on Mus musculus [5]; 194% in the assay with Mus musculus [10]; 254% in the assay with Mus musculus [12]. Besides, the T/C was 200% in the assay on Mus musculus [14], 155% in the assay on Mus musculus [16] and 193% in the assay on Mus musculus [17]. Moreover, the viability in the assay with Vero [3] is 100%; with Vero [6] it was 98.4%; in the assay on HEp-2 [7], 40.3%; in the assay on Vero [8] it was 95.2%; in the assay with HEp-2 [9] it was 77.4%; with HEp-2 [11], 77.4%. In addition, the viability with HEp-2 [13] was determined as 30%; with Vero [15], 97.1%.

Values taken from ChEMBL document CHEMBL1132950, “Synthesis, structure, and antitumor activity of a novel tetranuclear titanium complex” (J Med Chem, 2000).
